Data on nine molecules can be found in ChEMBL document CHEMBL3758141, “Cytotoxic C20 Diterpenoid Alkaloids from the Australian Endemic Rainforest Plant Anopterus macleayanus” (J Nat Prod, 2015).

The nature of assay [1]: Cytotoxicity against human BPH1 cells after 72 hrs by AlamarBlue end point assay. Type of assay: cell-based. Conditions: BPH-1, 72 h. The method in brief:
(§1)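 Cells in phenol-red-free RPMI-1640 at 37 °C, 5% CO2, with 5% FBS (DuCaP 10% FBS). Seeded per well for 24 h: LNCaP 4000, C4-2B 3000, DuCaP 15 000, BPH-1 3000, WPMY-1 2000. Compounds in DMSO were diluted in medium (final DMSO 0.3%). After 72 h, metabolic activity was read by AlamarBlue. Controls were a DMSO equivalent and vinblastine 25 nM.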
A general note: The colour change of resazurin is a common sign of viable cells or microbes.

Assay [2] concerns LNCaP. Description: Cytotoxicity against human LNCAP cells after 72 hrs by AlamarBlue end point assay. Type of assay: functional, cell-based. In short, it runs like this: as §1
Assay [3] in a line: Cytotoxicity against human DuCaP cells after 72 hrs by AlamarBlue end point assay. It is filed as functional, cell-based. In short, it runs like this: as §1
A short description of assay [4]: Cytotoxicity against human WPMY-1 cells after 72 hrs by AlamarBlue end point assay. It is filed as cell-based. Conditions: WPMY-1, 72 h. The method in brief:
as §1

Assay [5] is described as follows: Cytotoxicity against human C4-2B cells after 72 hrs by AlamarBlue end point assay. Conditions: LNCaP C4-2B. Type of assay: functional, cell-based. The method in brief: as §1
The test system of assay [6] is LNCaP. The experiment in a line: Cytotoxicity against human LNCAP cells assessed as decrease in cell confluence measured every 2 hrs for 72 hrs by real-time live-cell imaging analysis relative to DMSO control. It is filed as functional, cell-based. The method in brief: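 LNCaP cells in phenol-red-free RPMI-1640 with 5% FBS were seeded at 4000 per well for 24 h. They were then treated with compounds diluted from DMSO (final DMSO 0.3%). The IncuCyte live-cell imager took images every 2 h for 72 h, and growth was tracked as increasing confluence. Controls were a DMSO equivalent and vinblastine 25 nM.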

The subject of assay [7] is LNCaP. The experiment in a line: Selectivity index, ratio of IC50 for human BPH1 cells to IC50 for human LNCAP cells. Type of assay: functional.
In assay [8] the test system is LNCaP. The experiment in a line: Selectivity index, ratio of IC50 for human WPMY-1 cells to IC50 for human LNCAP cells. Type of assay: functional.

As usually defined, the IC50 is the concentration at which inhibition is half-maximal. Read a low IC50 as higher potency. On to `C=C1C[C@]23C[C@H](O)[C@]4(O)[C@@]5(C)C[C@H](O)C[C@]46C([C@H]2[C@H]1[C@@H](OC(=O)/C(C)=C/C)[C@@H](OC(=O)/C(C)=C/CO)[C@H]36)N(C)C5` (stereo partly drawn), for which the IC50 in assay [1] was 177 nM; in the assay on LNCaP [2], 379 nM; in assay [3] it was 355 nM; in assay [4], 328 nM; in assay [5], 340 nM.

Turning to `C=C1C[C@@]23[C@H]4[C@H](OC(=O)c5ccccc5)[C@H](OC(=O)/C(C)=C/C)[C@@H]1[C@@H]2C1N(C)C[C@]2(C)C[C@H](O)C[C@@]14[C@]2(O)[C@@H](O)[C@@H]3O` (stereo partly drawn), the IC50 came out at 9.2 nM in assay [1]; 6.7 nM with LNCaP [2]; 4.1 nM in assay [3]; 4.9 nM in assay [4]; 5.2 nM in assay [5].

For `C=C1C[C@]23C[C@H](O)[C@]4(O)[C@@]5(C)C[C@H](O)C[C@]46C([C@H]2[C@H]1[C@@H](OC(=O)/C(C)=C/C)[C@@H](OC(=O)c1ccccc1)[C@H]36)N(C)C5` (stereo partly drawn), the IC50 in assay [1] came out at 236 nM; with LNCaP [2] it was 190 nM; in assay [3] it was 154 nM; in assay [4] it was 140 nM; in assay [5], 205 nM.

For the molecule `C=C1C[C@]23C[C@H](OC(C)=O)[C@]4(O)[C@@]5(C)C[C@H](O)C[C@]46C([C@H]2[C@H]1[C@@H](OC(=O)/C(C)=C/C)[C@@H](OC(=O)/C(C)=C/C)[C@H]36)N(C)C5.O=C(O)C(F)(F)F` (stereo partly drawn), the Activity entry with LNCaP [6] is “Dose-dependent effect”. Moreover, the Ratio IC50 in the assay with LNCaP [7] came to 3.7; with LNCaP [8] it was 2.1. Moreover, the IC50 in assay [1] is 11.5 nM; in the assay with LNCaP [2], 3.1 nM; in assay [3] it was 8.7 nM; in assay [4], 6.6 nM; in assay [5], 6.2 nM.

As for `CC[C@]1(O)C[C@@H]2CN(CCc3c([nH]c4ccccc34)[C@@](C(=O)OC)(c3cc4c(cc3OC)N(C)[C@H]3[C@@](O)(C(=O)OC)[C@H](OC(C)=O)[C@]5(CC)C=CCN6CC[C@]43[C@@H]65)C2)C1` [VINBLASTINE], the IC50 turned out to be 3.8 nM in assay [1]; 3.2 nM with LNCaP [2]; 3.7 nM in assay [3]; 4.2 nM in assay [4]; 2.4 nM in assay [5].

As to `C=C1C[C@]23C[C@H](OC(C)=O)[C@]4(O)[C@@]5(C)C[C@H](O)C[C@]46C([C@H]2[C@H]1[C@@H](OC(=O)/C(C)=C/C)[C@@H](OC(=O)/C(C)=C/CO)[C@H]36)N(C)C5` (stereo partly drawn), the IC50 worked out at 11.4 nM in assay [1]; 10.9 nM in the assay with LNCaP [2]; 9.9 nM in assay [3]; 9.6 nM in assay [4]; 7 nM in assay [5].

Take `C=C1C[C@]23C[C@H](O)[C@]4(O)[C@@]5(C)C[C@H](O)C[C@]46C([C@H]2[C@H]1[C@@H](OC(=O)/C(C)=C/C)[C@@H](OC(=O)/C(C)=C/C)[C@H]36)N(C)C5` (stereo partly drawn): the IC50 in assay [1] worked out at 29.6 nM; in the assay with LNCaP [2] it was 27.2 nM; in assay [3] it was 86.9 nM; in assay [4] it was 48.2 nM; in assay [5], 45 nM.

As for `C=C1C[C@@]23[C@H]4[C@H](OC(=O)/C(C)=C/C)[C@H](OC(=O)/C(C)=C/C)[C@@H]1[C@@H]2C1N(C)C[C@]2(C)C[C@H](O)C[C@@]14[C@]2(O)[C@@H](O)[C@@H]3O` (stereo partly drawn), the IC50 in assay [1] is 64.3 nM; with LNCaP [2] it was 50.8 nM; in assay [3], 55.7 nM; in assay [4] it was 86 nM; in assay [5], 93.8 nM.

As for `C=C1C[C@@]23[C@H]4[C@H](OC(=O)/C(C)=C/CO)[C@H](OC(=O)/C(C)=C/C)[C@@H]1[C@@H]2C1N(C)C[C@]2(C)C[C@H](O)C[C@@]14[C@]2(O)[C@@H](O)[C@@H]3O` (stereo partly drawn), the IC50 was 134 nM in assay [1]; 72.6 nM with LNCaP [2]; 70.7 nM in assay [3]; 155 nM in assay [4]; 135 nM in assay [5].
